Assay results reported in ChEMBL document CHEMBL1944580, “Synthesis of novel sulfonamide-1,2,4-triazoles, 1,3,4-thiadiazoles and 1,3,4-oxadiazoles, as potential antibacterial and antifungal agents. Biological evaluation and conformational analysis studies” (2012).
Values after ≈ are worked out from the molar mass of the structure shown.

system: Staphylococcus aureus; assay: Antibacterial activity against Staphylococcus aureus ATCC 6538 after 24 hrs by micro dilution method; assay type: functional; conditions: ATCC 6538, 24 h
Method in brief: (§1)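 Microdilution MIC in 96-well plates. Bacterial suspensions adjusted in sterile saline to 1.0 × 10^5 CFU/ml, giving 1.0 × 10^4 cfu per well in LB broth. Compounds tested at up to 1 mg/ml. Plates incubated 24 h. MIC taken as the lowest concentration with no visible growth under a binocular microscope. OD at 655 nm was also read against a blank and the positive control. Streptomycin and ampicillin were the positive controls.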

**Q.** With `CCCCNc1nnc(Cc2cc(OC)c(OC)cc2S(=O)(=O)N(C)C)s1` as the compound, how does the MIC read?
**A.** 480 µM (≈ 199 µg/mL)

system: Enterobacter cloacae; assay: Antibacterial activity against Enterobacter cloacae human isolate after 24 hrs by micro dilution method; assay type: functional; conditions: not given; method in brief: as §1

**Q.** `CCCCNc1nnc(Cc2cc(OC)c(OC)cc2S(=O)(=O)N(C)C)s1` was tested. Which MIC did it give?
**A.** 240 µM (≈ 99.5 µg/mL)

system: Aspergillus niger; assay: Antifungal activity against Aspergillus niger ATCC 6275 after 72 hrs by serial dilution method; assay type: functional; conditions: ATCC 6275, 72 h
Method in brief: (§2)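 Modified microdilution MIC. Spores were washed from malt agar cultures with sterile 0.85% saline containing 0.1% Tween 80 and adjusted to about 1.0 × 10^5 per 100 µl well in malt broth. Compounds were dissolved in DMSO (1 mg/ml). Plates incubated 72 h at 28 °C. MIC is the lowest concentration with no visible growth under a binocular microscope. Bifonazole and ketoconazole were the references.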

**Q.** With `CCCCNc1nnc(Cc2cc(OC)c(OC)cc2S(=O)(=O)N(C)C)s1` as the compound, how does the MIC read?
**A.** 60 µM (≈ 24.9 µg/mL)

system: Aspergillus versicolor; assay: Antifungal activity against Aspergillus versicolor ATCC 11730 after 72 hrs by serial dilution method; assay type: functional; conditions: ATCC 11730, 72 h; method in brief: as §2

**Q.** How did the MIC turn out when `CCCCNc1nnc(Cc2cc(OC)c(OC)cc2S(=O)(=O)N(C)C)s1` was run?
**A.** 120 µM (≈ 49.7 µg/mL)

system: Escherichia coli; assay: Antibacterial activity against Escherichia coli ATCC 35210 treated for 24 hrs followed by sub-cultivated for 72 hrs by micro dilution method; assay type: functional; conditions: not given
Method in brief: (§3)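 2 µl from each well was serially subcultured into 100 µl fresh broth per well and incubated a further 72 h. MBC is the lowest concentration with no visible growth, taken as 99.5% killing of the original inoculum. Streptomycin and ampicillin were the positive controls.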

**Q.** With `CCCCNc1nnc(Cc2cc(OC)c(OC)cc2S(=O)(=O)N(C)C)s1` as the compound, how does the MBC read?
**A.** 480 µM (≈ 199 µg/mL)

system: Trichoderma viride; assay: Antifungal activity against Trichoderma viride IAM 5061 treated for 72 hrs followed by sub-cultivated for 5 days by serial dilution method; assay type: functional; conditions: not given
Method in brief: (§4)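 MFC obtained after the 72 h, 28 °C malt-broth microdilution (spore inoculum about 1.0 × 10^5 per well, compounds from 1 mg/ml DMSO). 2 µl was serially subcultured into 100 µl broth per well and incubated a further 5 days at 28 °C. MFC is the lowest concentration with no visible growth, taken as 99.5% killing of the original inoculum.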

**Q.** `CCCCNc1nnc(Cc2cc(OC)c(OC)cc2S(=O)(=O)N(C)C)s1` was tested. Which MFC did it give?
**A.** 120 µM (≈ 49.7 µg/mL)

system: Micrococcus flavus; assay: Antibacterial activity against Micrococcus flavus ATCC 10240 treated for 24 hrs followed by sub-cultivated for 72 hrs by micro dilution method; assay type: functional; conditions: not given; method in brief: as §3

**Q.** With `CCCCNc1nnc(Cc2cc(OC)c(OC)cc2S(=O)(=O)N(C)C)s1` as the compound, how does the MBC read?
**A.** 480 µM (≈ 199 µg/mL)

system: Salmonella typhimurium; assay: Antibacterial activity against Salmonella Typhimurium ATCC 13311 after 24 hrs by micro dilution method; assay type: functional, Salmonella enterica subsp. enterica serovar Typhimurium; conditions: Salmonella enterica, ATCC 13311, 24 h; method in brief: as §1

**Q.** With `CCCCNc1nnc(Cc2cc(OC)c(OC)cc2S(=O)(=O)N(C)C)s1` as the compound, how does the MIC read?
**A.** 240 µM (≈ 99.5 µg/mL)

system: Aspergillus fumigatus; assay: Antifungal activity against Aspergillus fumigatus human isolate treated for 72 hrs followed by sub-cultivated for 5 days by serial dilution method; assay type: functional; conditions: not given; method in brief: as §4

**Q.** How did the MFC turn out when `CCCCNc1nnc(Cc2cc(OC)c(OC)cc2S(=O)(=O)N(C)C)s1` was run?
**A.** 240 µM (≈ 99.5 µg/mL)

system: Aspergillus versicolor; assay: Antifungal activity against Aspergillus versicolor ATCC 11730 treated for 72 hrs followed by sub-cultivated for 5 days by serial dilution method; assay type: functional; conditions: not given; method in brief: as §4

**Q.** Which MFC does the source give for `CCCCNc1nnc(Cc2cc(OC)c(OC)cc2S(=O)(=O)N(C)C)s1` here?
**A.** 240 µM (≈ 99.5 µg/mL)

system: Pseudomonas aeruginosa; assay: Antibacterial activity against Pseudomonas aeruginosa ATCC 27853 after 24 hrs by micro dilution method; assay type: functional; conditions: ATCC 27853, 24 h; method in brief: as §1

**Q.** How did the MIC turn out when `CCCCNc1nnc(Cc2cc(OC)c(OC)cc2S(=O)(=O)N(C)C)s1` was run?
**A.** 480 µM (≈ 199 µg/mL)

system: Micrococcus flavus; assay: Antibacterial activity against Micrococcus flavus ATCC 10240 after 24 hrs by micro dilution method; assay type: functional; conditions: ATCC 10240, 24 h; method in brief: as §1

**Q.** For `CCCCNc1nnc(Cc2cc(OC)c(OC)cc2S(=O)(=O)N(C)C)s1`, which MIC is on record?
**A.** 240 µM (≈ 99.5 µg/mL)

system: Listeria monocytogenes; assay: Antibacterial activity against Listeria monocytogenes NCTC 7973 treated for 24 hrs followed by sub-cultivated for 72 hrs by micro dilution method; assay type: functional; conditions: not given; method in brief: as §3

**Q.** `CCCCNc1nnc(Cc2cc(OC)c(OC)cc2S(=O)(=O)N(C)C)s1` was tested. Which MBC did it give?
**A.** 480 µM (≈ 199 µg/mL)

system: Talaromyces funiculosus; assay: Antifungal activity against Penicillium funiculosum ATCC 36839 after 72 hrs by serial dilution method; assay type: functional; conditions: ATCC 36839, 72 h; method in brief: as §2

**Q.** `CCCCNc1nnc(Cc2cc(OC)c(OC)cc2S(=O)(=O)N(C)C)s1` was tested. Which MIC did it give?
**A.** 120 µM (≈ 49.7 µg/mL)

system: Listeria monocytogenes; assay: Antibacterial activity against Listeria monocytogenes NCTC 7973 after 24 hrs by micro dilution method; assay type: functional; conditions: NCTC 7973, 24 h; method in brief: as §1

**Q.** With `CCCCNc1nnc(Cc2cc(OC)c(OC)cc2S(=O)(=O)N(C)C)s1` as the compound, how does the MIC read?
**A.** 240 µM (≈ 99.5 µg/mL)

system: Trichoderma viride; assay: Antifungal activity against Trichoderma viride IAM 5061 after 72 hrs by serial dilution method; assay type: functional; conditions: IAM 5061, 72 h; method in brief: as §2

**Q.** With `CCCCNc1nnc(Cc2cc(OC)c(OC)cc2S(=O)(=O)N(C)C)s1` as the compound, how does the MIC read?
**A.** 60 µM (≈ 24.9 µg/mL)

system: Bacillus cereus; assay: Antibacterial activity against Bacillus cereus clinical isolate treated for 24 hrs followed by sub-cultivated for 72 hrs by micro dilution method; assay type: functional; conditions: not given; method in brief: as §3

**Q.** Which MBC does the source give for `CCCCNc1nnc(Cc2cc(OC)c(OC)cc2S(=O)(=O)N(C)C)s1` here?
**A.** 240 µM (≈ 99.5 µg/mL)

system: Fulvia fulva; assay: Antifungal activity against Fulvia fulva treated for 72 hrs followed by sub-cultivated for 5 days by serial dilution method; assay type: functional; conditions: not given; method in brief: as §4

**Q.** For `CCCCNc1nnc(Cc2cc(OC)c(OC)cc2S(=O)(=O)N(C)C)s1`, which MFC is on record?
**A.** 120 µM (≈ 49.7 µg/mL)

system: Aspergillus flavus; assay: Antifungal activity against Aspergillus flavus ATCC 9643 treated for 72 hrs followed by sub-cultivated for 5 days by serial dilution method; assay type: functional; conditions: not given; method in brief: as §4

**Q.** How did the MFC turn out when `CCCCNc1nnc(Cc2cc(OC)c(OC)cc2S(=O)(=O)N(C)C)s1` was run?
**A.** 240 µM (≈ 99.5 µg/mL)

system: Aspergillus niger; assay: Antifungal activity against Aspergillus niger ATCC 6275 treated for 72 hrs followed by sub-cultivated for 5 days by serial dilution method; assay type: functional; conditions: not given; method in brief: as §4

**Q.** Which MFC does the source give for `CCCCNc1nnc(Cc2cc(OC)c(OC)cc2S(=O)(=O)N(C)C)s1` here?
**A.** 120 µM (≈ 49.7 µg/mL)

system: Enterobacter cloacae; assay: Antibacterial activity against Enterobacter cloacae human isolate treated for 24 hrs followed by sub-cultivated for 72 hrs by micro dilution method; assay type: functional; conditions: not given; method in brief: as §3

**Q.** Which MBC does the source give for `CCCCNc1nnc(Cc2cc(OC)c(OC)cc2S(=O)(=O)N(C)C)s1` here?
**A.** 240 µM (≈ 99.5 µg/mL)

system: Penicillium ochrochloron; assay: Antifungal activity against Penicillium ochrochloron ATCC 9112 after 72 hrs by serial dilution method; assay type: functional; conditions: ATCC 9112, 72 h; method in brief: as §2

**Q.** With `CCCCNc1nnc(Cc2cc(OC)c(OC)cc2S(=O)(=O)N(C)C)s1` as the compound, how does the MIC read?
**A.** 120 µM (≈ 49.7 µg/mL)

system: Aspergillus fumigatus; assay: Antifungal activity against Aspergillus fumigatus human isolate after 72 hrs by serial dilution method; assay type: functional; conditions: not given; method in brief: as §2

**Q.** For `CCCCNc1nnc(Cc2cc(OC)c(OC)cc2S(=O)(=O)N(C)C)s1`, which MIC is on record?
**A.** 120 µM (≈ 49.7 µg/mL)

system: Salmonella typhimurium; assay: Antibacterial activity against Salmonella Typhimurium ATCC 13311 treated for 24 hrs followed by sub-cultivated for 72 hrs by micro dilution method; assay type: functional, Salmonella enterica subsp. enterica serovar Typhimurium; conditions: Salmonella enterica; method in brief: as §3

**Q.** `CCCCNc1nnc(Cc2cc(OC)c(OC)cc2S(=O)(=O)N(C)C)s1` was tested. Which MBC did it give?
**A.** 240 µM (≈ 99.5 µg/mL)

system: Penicillium ochrochloron; assay: Antifungal activity against Penicillium ochrochloron ATCC 9112 treated for 72 hrs followed by sub-cultivated for 5 days by serial dilution method; assay type: functional; conditions: not given; method in brief: as §4

**Q.** With `CCCCNc1nnc(Cc2cc(OC)c(OC)cc2S(=O)(=O)N(C)C)s1` as the compound, how does the MFC read?
**A.** 240 µM (≈ 99.5 µg/mL)

system: Fulvia fulva; assay: Antifungal activity against Fulvia fulva after 72 hrs by serial dilution method; assay type: functional; conditions: not given; method in brief: as §2

**Q.** How did the MIC turn out when `CCCCNc1nnc(Cc2cc(OC)c(OC)cc2S(=O)(=O)N(C)C)s1` was run?
**A.** 60 µM (≈ 24.9 µg/mL)

system: Talaromyces funiculosus; assay: Antifungal activity against Penicillium funiculosum ATCC 36839 treated for 72 hrs followed by sub-cultivated for 5 days by serial dilution method; assay type: functional; conditions: not given; method in brief: as §4

**Q.** Which MFC does the source give for `CCCCNc1nnc(Cc2cc(OC)c(OC)cc2S(=O)(=O)N(C)C)s1` here?
**A.** 240 µM (≈ 99.5 µg/mL)

system: Staphylococcus aureus; assay: Antibacterial activity against Staphylococcus aureus ATCC 6538 treated for 24 hrs followed by sub-cultivated for 72 hrs by micro dilution method; assay type: functional; conditions: not given; method in brief: as §3

**Q.** Which MBC does the source give for `CCCCNc1nnc(Cc2cc(OC)c(OC)cc2S(=O)(=O)N(C)C)s1` here?
**A.** 480 µM (≈ 199 µg/mL)

system: Bacillus cereus; assay: Antibacterial activity against Bacillus cereus clinical isolate after 24 hrs by micro dilution method; assay type: functional; conditions: not given; method in brief: as §1

**Q.** For `CCCCNc1nnc(Cc2cc(OC)c(OC)cc2S(=O)(=O)N(C)C)s1`, which MIC is on record?
**A.** 240 µM (≈ 99.5 µg/mL)

system: Pseudomonas aeruginosa; assay: Antibacterial activity against Pseudomonas aeruginosa ATCC 27853 treated for 24 hrs followed by sub-cultivated for 72 hrs by micro dilution method; assay type: functional; conditions: not given; method in brief: as §3

**Q.** With `CCCCNc1nnc(Cc2cc(OC)c(OC)cc2S(=O)(=O)N(C)C)s1` as the compound, how does the MBC read?
**A.** 480 µM (≈ 199 µg/mL)

system: Escherichia coli; assay: Antibacterial activity against Escherichia coli ATCC 35210 after 24 hrs by micro dilution method; assay type: functional; conditions: ATCC 35210, 24 h; method in brief: as §1

**Q.** Which MIC does the source give for `CCCCNc1nnc(Cc2cc(OC)c(OC)cc2S(=O)(=O)N(C)C)s1` here?
**A.** 480 µM (≈ 199 µg/mL)

system: Aspergillus flavus; assay: Antifungal activity against Aspergillus flavus ATCC 9643 after 72 hrs by serial dilution method; assay type: functional; conditions: ATCC 9643, 72 h; method in brief: as §2

**Q.** For `CCCCNc1nnc(Cc2cc(OC)c(OC)cc2S(=O)(=O)N(C)C)s1`, which MIC is on record?
**A.** 120 µM (≈ 49.7 µg/mL)
